Source: ChEMBL document CHEMBL1649111, “Restoration of susceptibility of intracellular methicillin-resistant Staphylococcus aureus to beta-lactams: comparison of strains, cells, and antibiotics” (Antimicrob Agents Chemother, 2008)
Values after ≈ are worked out from the molar mass of the structure shown.

Key:
Staphylococcus aureus [1] = experiment: Bacteriostatic activity against hospital acquired methicillin-resistant Staphylococcus aureus HMC546 infected in human THP-1 cells assessed as decrease in bacterial growth after 24 hrs at pH 5.5; type: functional
Procedure, shortened: (§1)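 Human THP-1 macrophages infected with each S. aureus strain. Cloxacillin added extracellularly at about 0.01× to 100× the broth MIC measured at pH 5.5, with gentamicin 0.5 mg/liter to stop extracellular growth. Incubated 24 h. CFU counted per mg cell protein as change from the post-phagocytosis inoculum, n = 3. Emin, Emax and EC50 from a Hill fit; static concentration by graphical interpolation.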

Staphylococcus aureus [2] = experiment: Antimicrobial activity against beta-lactamase negative methicillin-susceptible Staphylococcus aureus ATCC 25923 infected in human THP-1 cells assessed as decrease in bacterial growth after 24 hrs at pH 5.5; type: functional, organism-based; settings: ATCC 25923, THP-1, 24 h
Procedure, shortened: (§2)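 Bacteria phagocytosed by unactivated human THP-1 macrophages, then incubated 24 h with extracellular antibiotic at about 0.01× to 100× the pH 5.5 broth MIC. CFU per mg cell protein counted against the original inoculum, n = 3. A Hill-equation fit (slope factor 1) gave Emin and Emax, extrapolated to infinitely low and high concentration, and EC50. Static concentration was graphically interpolated.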

Staphylococcus aureus [3] = experiment: Antimicrobial activity against intracellular beta-lactamase negative methicillin-susceptible Staphylococcus aureus ATCC 25923 infected in human keratinocytes assessed as decrease in bacterial count from original inoculum at high compound concentration after 24 hrs at pH 7.4; type: functional
Procedure, shortened: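 Primary human skin keratinocytes or Calu-3 bronchial epithelial cells infected with MSSA ATCC 25923 at 5 × 10⁷ to 1 × 10⁸ bacteria/ml, 2 h internalization. Postphagocytosis inoculum 1.5 × 10⁶ to 3.0 × 10⁶ CFU/mg protein. Cloxacillin concentration range for 24 h; CFU/mg protein change vs. inoculum (n = 3). Hill fit gives Emin/Emax; static concentration by graphical interpolation.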

Staphylococcus aureus [4] = experiment: Antimicrobial activity against intracellular hospital acquired methicillin-resistant Staphylococcus aureus ATCC 33591 infected in activated human THP-1 cells assessed as increase in bacterial count from original inoculum at low compound concentration after 24 hrs at pH 7.4; type: functional
Procedure, shortened: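 THP-1 cells activated by 24-h culture with phorbol myristate acetate 2 mg/liter, then infected like unactivated THP-1. Cloxacillin dose range in mg/liter for 24 h. CFU per mg cell protein relative to the original inoculum, n = 3. Emin and Emax extrapolated from a Hill fit (slope 1), with EC50 as total drug; static concentration by graphical interpolation.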

Staphylococcus aureus [5] = experiment: Bacteriostatic activity against hospital acquired methicillin-resistant and vancomycin-intermediate Staphylococcus aureus VRS2 infected in human THP-1 cells assessed as decrease in bacterial growth after 24 hrs at pH 5.5; type: functional; procedure, shortened: as §1
Staphylococcus aureus [6] = experiment: Antimicrobial activity against animal acquired methicillin-resistant Staphylococcus aureus N7112046 infected in human THP-1 cells assessed as decrease in bacterial count from original inoculum at high compound concentration after 24 hrs at pH 5.5; type: functional; procedure, shortened: as §2
Staphylococcus aureus [7] = experiment: Antimicrobial activity against constitutive beta-lactamase negative methicillin-resistant Staphylococcus aureus COL NRS100 infected in human THP-1 cells assessed as increase in bacterial count from original inoculum at low compound concentration after 24 hrs at pH 5.5; type: functional; procedure, shortened: as §2
Staphylococcus aureus [8] = experiment: Antimicrobial activity against hospital acquired methicillin-resistant and […] Staphylococcus aureus VRS2 obtained from patient with wound, skin and soft tissue infection by broth microdilution method at pH 5.5; type: functional
Staphylococcus aureus [9] = experiment: Antimicrobial activity against beta-lactamase negative methicillin-susceptible Staphylococcus aureus ATCC 25923 infected in human THP-1 cells assessed as decrease in bacterial count from original inoculum at high compound concentration after 24 hrs at pH 5.5; type: functional
Procedure, shortened: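 MSSA ATCC 25923 phagocytized by unactivated THP-1 macrophages; extracellular antibiotic from about 0.01× to 100× the broth MIC at pH 5.5, with gentamicin 0.5 mg/liter to block extracellular growth. CFU per mg cell protein counted at 24 h vs. original inoculum (n = 3). A Hill equation (slope factor 1) gives Emin/Emax, extrapolated to infinitely low/high concentration. Static concentration is read by graphical interpolation.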

Staphylococcus aureus [10] = experiment: Antimicrobial activity against Panton-valentine leukocidin positive community acquired methicillin-resistant Staphylococcus aureus N4042228 infected in human THP-1 cells assessed as decrease in bacterial count from original inoculum at high compound concentration after 24 hrs at pH 5.5; type: functional; procedure, shortened: as §2
Staphylococcus aureus [11] = experiment: Antimicrobial activity against hospital acquired methicillin-resistant Staphylococcus aureus N4120032 obtained from wound infection opf patient infected in human THP-1 cells assessed as decrease in bacterial count from original inoculum at high compound concentration after 24 hrs at pH 5.5; type: functional; procedure, shortened: as §2
Staphylococcus aureus [12] = experiment: Antimicrobial activity against hospital acquired methicillin-resistant Staphylococcus aureus N4120210 obtained from urinary tract infection patient by broth microdilution method at pH 7.4; type: functional; settings: N4120210, Urine
Procedure, shortened: (§3)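 Minimal inhibitory concentration by broth microdilution at pH 7.4, read in mg/liter. The MRSA genotype was confirmed by mecA PCR, and the SCCmec subgroup was assigned by multiplex PCR.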

Staphylococcus aureus [13] = experiment: Antimicrobial activity against animal acquired methicillin-resistant Staphylococcus aureus N7112046 infected in human THP-1 cells assessed as decrease in bacterial growth after 24 hrs at pH 5.5; type: functional, organism-based; settings: N7112046, THP-1, 24 h; procedure, shortened: as §2
Staphylococcus aureus [14] = experiment: Antimicrobial activity against intracellular hospital acquired methicillin-resistant Staphylococcus aureus ATCC 33591 infected in human keratinocytes assessed as decrease in bacterial growth after 24 hrs at pH 7.4; type: functional, organism-based; settings: ATCC 33591, 24 h
Procedure, shortened: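 Primary human skin keratinocytes or Calu-3 bronchial epithelial cells, given an inoculum of 5 × 10⁷ to 1 × 10⁸ bacteria/ml and 2 h for internalization. Post-phagocytosis load 1.5 × 10⁶ to 3.0 × 10⁶ CFU per mg cell protein. Cloxacillin dose range in mg/liter for 24 h, n = 3. Hill-derived Emin, Emax and EC50; static concentration interpolated.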

Staphylococcus aureus [15] = experiment: Antimicrobial activity against hospital acquired methicillin-resistant and vancomycin-intermediate Staphylococcus aureus VRS2 obtained from patient with wound, skin and soft tissue infection by broth microdilution method at pH 7.4; type: functional; procedure, shortened: as §3
Staphylococcus aureus [16] = experiment: Antimicrobial activity against beta-lactamase negative methicillin-susceptible Staphylococcus aureus ATCC 25923 infected in human THP-1 cells assessed as decrease in bacterial count from original inoculum at high compound concentration after 24 hrs at pH 7.4; type: functional
Staphylococcus aureus [17] = experiment: Bacteriostatic activity against hospital acquired methicillin-resistant Staphylococcus aureus ATCC 33591 infected in human THP-1 cells assessed as decrease in bacterial growth after 24 hrs at pH 7.4; type: functional
Procedure, shortened: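 THP-1 macrophages, unactivated, infected with MRSA ATCC 33591. Cloxacillin over a range of extracellular concentrations (mg/liter) with a 24-h exposure. CFU per mg cell protein as change from the original inoculum, n = 3. Hill equation fitted with slope factor 1; static concentration (no change from inoculum) read by graphical interpolation.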

Staphylococcus aureus [18] = experiment: Antimicrobial activity against Panton-valentine leukocidin positive community acquired methicillin-resistant Staphylococcus aureus N4042228 by broth microdilution method at pH 7.4; type: functional; procedure, shortened: as §3
Staphylococcus aureus [19] = experiment: Bacteriostatic activity against Panton-valentine leukocidin positive community acquired methicillin-resistant Staphylococcus aureus N4042228 infected in human THP-1 cells assessed as decrease in bacterial growth after 24 hrs at pH 5.5; type: functional; procedure, shortened: as §1

Compound `Cc1onc(-c2ccccc2Cl)c1C(=O)N[C@@H]1C(=O)N2[C@@H]1SC(C)(C)[C@@H]2C(=O)O` [CLOXACILLIN] has an Activity (Staphylococcus aureus [1]) of 11.7 ×MIC, an EC50 (Staphylococcus aureus [2]) of 4.44 ×MIC and a log10cfu (Staphylococcus aureus [3]) of 0.95. It also gave a log10cfu (Staphylococcus aureus [4]) of 2.15, an Activity (Staphylococcus aureus [5]) of 8.12 mg/L and a log10cfu (Staphylococcus aureus [6]) of 0.72. It also gave a log10cfu (Staphylococcus aureus [7]) of 2.42, an MIC (Staphylococcus aureus [8]) of 0.06 µg/mL (≈ 0.138 µM) and a log10cfu (Staphylococcus aureus [9]) of 0.77. It also gave a log10cfu (Staphylococcus aureus [10]) of 0.63, a log10cfu (Staphylococcus aureus [11]) of 0.74 and an MIC (Staphylococcus aureus [12]) of 2 µg/mL (≈ 4.59 µM). It also gave an EC50 (Staphylococcus aureus [13]) of 6.99 ×MIC, an EC50 (Staphylococcus aureus [14]) of 0.39 µg/mL (≈ 0.895 µM) and an MIC (Staphylococcus aureus [15]) of 32 µg/mL (≈ 73.4 µM). The log10cfu (Staphylococcus aureus [16]) was 0.77, the Activity (Staphylococcus aureus [17]) was 0.9 mg/L and the MIC (Staphylococcus aureus [18]) was 0.5 µg/mL (≈ 1.15 µM). For the same compound, the Activity (Staphylococcus aureus [19]) was 45.7 ×MIC.
